Source: ChEMBL document CHEMBL4431364, “Discovery and synthetic optimization of a novel scaffold for hydrophobic tunnel-targeted autotaxin inhibition” (Bioorg Med Chem, 2016)

What was measured:
Autotaxin [1] = molecular target: T1, Autotaxin (Homo sapiens, UniProt Q13822); experiment: Inhibition of C-terminal FLAG tagged human recombinant ATX expressed in insect sf9 cells using FS-3 as substrate measured every 2 mins for 60 mins by FRET assay
Procedure, shortened: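 Dose response over 0.03 to 30 μM compound, 10 nM human FLAG-fusion ATX, 1 μM FS-3 in pH 8.0 Tris/BSA assay buffer. Fluorescence at 485/520 nm every 2 min for 60 min at 37 °C, normalized to no-ATX and no-compound controls. IC50 by non-linear regression. Triplicate.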

[2] = molecular target: T2, Ectonucleotide pyrophosphatase/phosphodiesterase family member 7 (Homo sapiens) (UniProt Q6UWV6); experiment: Inhibition of C-terminal FLAG tagged human recombinant NPP7 expressed in insect sf9 cells assessed as remaining enzyme activity response at 10 uM using pNPPC as substrate measured every 2 mins for 1 hr by […]
T2 sequence (whole entry): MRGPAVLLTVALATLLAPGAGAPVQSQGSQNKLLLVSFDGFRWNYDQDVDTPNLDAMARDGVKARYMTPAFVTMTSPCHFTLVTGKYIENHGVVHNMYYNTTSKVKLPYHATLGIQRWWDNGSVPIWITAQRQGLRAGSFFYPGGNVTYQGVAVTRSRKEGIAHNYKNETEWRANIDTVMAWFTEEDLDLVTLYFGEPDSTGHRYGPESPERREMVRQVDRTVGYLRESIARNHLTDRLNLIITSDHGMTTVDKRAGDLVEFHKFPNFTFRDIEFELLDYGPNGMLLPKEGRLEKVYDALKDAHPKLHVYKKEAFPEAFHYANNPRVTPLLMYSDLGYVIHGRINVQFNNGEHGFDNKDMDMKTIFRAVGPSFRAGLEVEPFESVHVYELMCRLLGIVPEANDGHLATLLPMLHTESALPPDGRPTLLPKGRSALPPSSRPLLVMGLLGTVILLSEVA
Procedure, shortened: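 Human FLAG-fusion NPP7 (10 nM final) with 10 μM compound and 10 μM pNPPC in 50 mM Tris-HCl, 150 mM NaCl, 10 mM taurocholate, pH 8. Absorbance at 405 nm, 37 °C, every 2 min for an hour. Background subtracted. Mean percent of enzyme-only response (no-enzyme = 0%). Triplicate.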

[3] = molecular target: T3, Glycerophosphocholine cholinephosphodiesterase ENPP6 (Homo sapiens) (UniProt Q6UWR7); experiment: Inhibition of C-terminal FLAG tagged human recombinant NPP6 expressed in insect sf9 cells assessed as remaining enzyme activity response at 10 uM using pNPPC as substrate measured every 2 mins for 1 hr by […]
T3 sequence (whole entry): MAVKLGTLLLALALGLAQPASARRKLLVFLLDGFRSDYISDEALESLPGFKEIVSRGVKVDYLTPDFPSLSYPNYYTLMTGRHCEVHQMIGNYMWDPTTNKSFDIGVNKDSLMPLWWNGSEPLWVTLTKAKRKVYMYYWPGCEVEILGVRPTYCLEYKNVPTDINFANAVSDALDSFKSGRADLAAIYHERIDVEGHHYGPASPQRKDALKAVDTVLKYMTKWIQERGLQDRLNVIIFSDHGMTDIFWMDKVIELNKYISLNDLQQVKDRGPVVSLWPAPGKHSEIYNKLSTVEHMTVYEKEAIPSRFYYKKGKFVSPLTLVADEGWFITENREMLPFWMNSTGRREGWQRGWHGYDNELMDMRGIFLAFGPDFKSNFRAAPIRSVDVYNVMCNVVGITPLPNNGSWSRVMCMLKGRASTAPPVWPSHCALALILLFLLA
Procedure, shortened: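 Final 10 nM human FLAG-fusion NPP6, 10 μM compound, 10 μM pNPPC in 500 mM NaCl, 100 mM Tris-HCl, 0.05% Triton X-100, pH 9. A405 at 37 °C every 2 min for 1 h. Background absorbance subtracted. Mean percent response relative to enzyme-only control (no-enzyme = 0%). Triplicate.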

Autotaxin [4] = molecular target: T1, Autotaxin; experiment: Inhibition of C-terminal FLAG tagged human recombinant ATX expressed in insect sf9 cells at 10 uM using FS-3 as substrate measured every 2 mins for 60 mins by FRET assay
Procedure, shortened: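 10 μM compound with 10 nM human FLAG-fusion ATX in pH 8.0 Tris buffer (30 μM BSA, 1 mM CaCl2, 1 mM MgCl2, 5 mM KCl, 140 mM NaCl) and 1 μM FS-3. Fluorescence at ex 485/em 520 nm read every 2 min for 60 min at 37 °C. Normalized to no-ATX (0%) and ATX without compound (100%). Triplicate.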

Autotaxin [5] = molecular target: T1, Autotaxin; experiment: Inhibition of C-terminal FLAG tagged human recombinant ATX expressed in insect sf9 cells using pNP-TMP as substrate measured every 2 mins for 60 mins by absorbance
Procedure, shortened: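 Dose response 0.03 to 30 μM compound against 10 nM human FLAG-fusion ATX with 1 mM pNP-TMP in pH 8.0 Tris/BSA buffer. A405 every 2 min for 60 min at 37 °C, normalized to no-enzyme and uninhibited controls. IC50 by non-linear regression. Triplicate.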

Autotaxin [6] = molecular target: T1, Autotaxin; experiment: Inhibition of C-terminal FLAG tagged human recombinant ATX expressed in insect sf9 cells at 10 uM using pNP-TMP as substrate measured every 2 mins for 60 mins by absorbance

| IC50 (Autotaxin [1]) | Activity [2] | Activity [3] | inhibition (Autotaxin [4]) | IC50 (Autotaxin [5]) | inhibition (Autotaxin [6]) | SMILES |
| --- | --- | --- | --- | --- | --- | --- |
| 3.7 µM | 103% | 92.2% | 51.8% |  |  | O=C(COc1ccc(Cl)cc1Cl)N1CCN(c2ccc([N+](=O)[O-])cc2)CC1 |
| 3.7 µM | 89.2% | 93.4% | 79.8% | 6.2 µM | 56.6% | O=C(O)c1cccc(N2CCN(C(=O)COc3ccc(Cl)cc3)CC2)c1 |
| 2.2 µM | 87.3% | 89.2% | 67.1% |  | 37.9% | O=C(O)c1cccc(N2CCN(C(=O)COc3cccc(C(F)(F)F)c3)CC2)c1 |
| 7.3 µM |  |  | 54.6% | 5.2 µM | 56.2% | O=C(O)c1cccc(N2CCN(C(=O)COc3cc(Cl)cc(Cl)c3)CC2)c1 |
| 2.2 µM | 114% | 94% | 76% |  | 19.9% | O=C(COc1ccc(Cl)cc1)N1CCN(c2ccc([N+](=O)[O-])cc2)CC1 |
| 6 µM |  |  | 74.5% |  | 32.1% | O=C(O)c1ccccc1N1CCN(C(=O)COc2ccc(Cl)cc2)CC1 |
| 4 µM | 86.3% | 92.2% | 65.5% |  | 27.7% | O=C(CCCOc1ccc(Cl)cc1Cl)N1CCN(c2ccc([N+](=O)[O-])cc2)CC1 |
| 3 µM | 99% | 93.4% | 77.7% | 11.4 µM | 46.8% | O=C(COc1cc(Cl)cc(Cl)c1)N1CCN(c2ccccc2[N+](=O)[O-])CC1 |
| 6.2 µM |  |  | 59.8% |  | 13.3% | O=C(COc1cccc(F)c1)N1CCN(c2cccc([N+](=O)[O-])c2)CC1 |
| 2.2 µM | 90.2% | 91% | 59.8% |  | 23.4% | O=C(O)c1ccccc1N1CCN(C(=O)COc2cc(Cl)cc(Cl)c2)CC1 |
| 9.2 µM |  |  | 54.6% |  | -3.7% | O=C(COc1ccccc1C(F)(F)F)N1CCN(c2ccc([N+](=O)[O-])cc2)CC1 |
| 8.1 µM |  |  | 51.5% |  | 23.7% | O=C(O)c1cccc(N2CCN(C(=O)COc3ccccc3C(F)(F)F)CC2)c1 |
| 4.6 µM |  |  | 58.1% |  | 41.1% | O=C(O)c1cccc(N2CCN(C(=O)COc3ccc(F)cc3)CC2)c1 |
| 2.6 µM | 84.3% | 96.4% | 80% |  | 37.1% | O=C(O)c1cccc(N2CCN(C(=O)COc3cccc(Cl)c3)CC2)c1 |
| 7.5 µM |  |  | 65% |  | 31.6% | O=C(O)c1cccc(N2CCN(C(=O)COc3ccc(C(F)(F)F)cc3)CC2)c1 |
| 1.8 µM | 90.5% | 97.6% | 89.1% |  | 43.7% | O=C(O)c1ccccc1N1CCN(C(=O)COc2ccc(C(F)(F)F)cc2)CC1 |
| 11.4 µM |  |  | 50% |  | 38.2% | O=C(COc1ccccc1C(F)(F)F)N1CCN(c2ccccc2[N+](=O)[O-])CC1 |
| 4.7 µM |  |  | 72.6% | 11.3 µM | 44.7% | O=C(COc1ccc(C(F)(F)F)cc1)N1CCN(c2ccccc2[N+](=O)[O-])CC1 |
| 2.3 µM | 93.1% | 95.8% | 63% |  | 20.4% | O=C(COc1cc(Cl)cc(Cl)c1)N1CCN(c2ccc([N+](=O)[O-])cc2)CC1 |
| 4.6 µM |  |  | 70.6% |  | 15.6% | O=C(COc1cccc(Cl)c1)N1CCN(c2ccc([N+](=O)[O-])cc2)CC1 |
| 6.5 µM |  |  | 56% |  | 6.8% | O=C(O)c1ccc(N2CCN(C(=O)COc3cccc(Cl)c3)CC2)cc1 |
| 6 µM |  |  | 54.1% |  | -6.9% | CCCCCCCCCCCCCC(=O)NC(CCC(=O)O)C(=O)O (centres undefined) |
| 4.2 µM |  |  | 60.4% |  | 30.3% | O=C(COc1ccc(C(F)(F)F)cc1)N1CCN(c2cccc([N+](=O)[O-])c2)CC1 |
| 8.1 µM |  |  | 50.2% |  | 26.6% | O=C(COc1ccc(C(F)(F)F)cc1)N1CCN(c2ccc([N+](=O)[O-])cc2)CC1 |
| 3.4 µM | 89.5% | 89.8% | 73.2% |  | 7.3% | O=C(COc1ccc(Cl)cc1Cl)N1CCN(c2cccc([N+](=O)[O-])c2)CC1 |
| 8.9 µM |  |  | 55.2% |  | 30.2% | O=C(O)c1cccc(N2CCN(C(=O)COc3cccc(F)c3)CC2)c1 |
| 6.7 µM |  |  | 56.4% |  | 7.7% | O=C(COc1ccccc1C(F)(F)F)N1CCN(c2cccc([N+](=O)[O-])c2)CC1 |
| 4.1 µM |  |  | 69.8% |  | 37.1% | O=C(COc1ccc(Cl)cc1Cl)N1CCN(c2ccccc2[N+](=O)[O-])CC1 |
| 2.1 µM | 103% | 95.2% | 76.1% |  | 29.5% | O=C(O)c1cccc(N2CCN(C(=O)COc3ccc(Cl)cc3Cl)CC2)c1 |
